TRPC4 PAM: positive allosteric modulators of TRPC4, primary screen, cell-based, mouse TRPC4beta, HEK293 mu-opioid, Fluo-4 calcium; Short transient receptor potential channel 4 (Mus musculus), Q9QUQ5; DAMGO EC20, Fluo-4 Ca2+ flux; hits give high values; B-score at 10 µM; actives 0.42% (n = 310,000); AID 2227, 2009;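 active = B-score of calcium response area above 5 SD of library B-scores, with initial fluorescence ratio within 5 SD of library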;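 also: B-score of integrated fluorescence ratio over time as area under calcium response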
TRPC4 block: inhibitors of mouse TRPC4 channel, primary screen, Fluo4 calcium, HEK293 TRPC4beta/mu-opioid cells; Short transient receptor potential channel 4 (Mus musculus), Q9QUQ5; DAMGO-evoked Fluo4 calcium flux; hits give low values; B-score at 10 µM; actives 0.39% (n = 300,000); AID 2247, 2010;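 active = B-score over 3 SD under the library average, no early fluorescence shift, positive overall ratio signal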
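Material: HEK293 cells with stable TRPC4beta plus mu-opioid receptor expression; probe or stimulus: DAMGO in two steps, submaximal then maximal; technique: Fluo4 calcium fluorescence by kinetic imaging, 5 s 1 Hz baseline; measure: integrated fluorescence ratio relative to baseline, converted to per-well B score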
TRPC4 act: activators of mouse TRPC4 channel, primary screen, Fluo4 calcium, HEK293 TRPC4beta/mu-opioid cells; AID 2237, 2010; B-score at 10 µM; actives 0.49% (n = 310,000); Fluo4 calcium fluorescence; hits give high values;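 active = B-score above 5 SD of library B-scores, and initial fluorescence ratio not above library mean plus 5 SD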;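 also: positive B-score marks a calcium rise read as TRPC4 activation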
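Technique: kinetic Fluo4 calcium fluorescence; Test system: TRPC4beta and mu-opioid receptor HEK293 stable cells; Measure: B-scored integrated calcium fluorescence ratio; Benchmarks: low control buffer alone, high control maximal DAMGO; Schedule: 45 min room-temperature Fluo4 loading, 110 s read.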
TRPC6 activator: mouse TRPC6 channel activators, primary screen, cell-based, HEK293, membrane potential dye; B-score at 10 µM; actives 0.13% (n = 310,000); HEK293-TRPC6 membrane potential dye fluorescence; hits give high values; Short transient receptor potential channel 6 (Mus musculus), Q61143;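 active = B-score of the integrated fluorescence ratio above library mean plus 3 SD, and starting fluorescence ratio within library mean plus 5 SD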;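 also: higher score means more depolarization so channel activation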
TRPC6 inh: mouse TRPC6 channel inhibitors, primary screen, cell-based, HEK293, membrane potential dye; B-score at 10 µM; Short transient receptor potential channel 6 (Mus musculus), Q61143; AID 2553, 2010; ACh-evoked depolarization; hits give low values; actives 1.1% (n = 310,000);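 active = B-score under library mean minus 3 SD, initial fluorescence not abnormally high, positive integrated signal ratio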;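 also: B-score derived from integrated fluorescence ratio over the kinetic read; more negative B-score means stronger inhibition of depolarization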
Kir21 inh: inhibitors of mouse Kir2.1 inward-rectifier potassium channel. Inward rectifier potassium channel 2 (Mus musculus), P35561. HEK293-Kir2.1, FluxOR thallium flux fluorescence; hits give low values. B-score at 10 µM. actives 0.85% (n = 310,000). AID 1672, 2009;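 active = fluorescence ratio B-score at or below minus 3 SD of library scores, with starting-brightness B-score within 2 SD, cut at about -4.2 in these data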;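 also: channel flux triggered by added potassium and thallium sulfate stimulus; B-score of peak minus minimum fluorescence over baseline after thallium stimulus; more negative B-score means stronger Kir2.1 block with less thallium influx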
TRPC4 spec 2: second selectivity test of TRPC6 inhibitors: effect on mouse TRPC4; inhibition, % at 10 µM; shares compounds with TRPC6 inh; HEK293 TRPC4/MOR, membrane potential dye fluorescence; channel activated by saturating DAMGO dose; actives 42% (n = 920);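 active = compounds whose fluorescence signal differed from control wells by over 3 SD, either direction, in both duplicate plates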
TRPC4 spec: mouse TRPC4 modulation by TRPC6 hits, confirmation, selectivity assay for TRPC6 inhibitor project, cell-based, HEK293 TRPC4/mu-opioid, membrane potential dye. AID 2777, 2010. actives 61% (n = 920). activity change, negative = inhibition, % at 10 µM. shares compounds with TRPC6 inh. membrane potential fluorescence;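 active = rise or fall in signal beyond 3 SD of buffer-only wells in both replicate plates, either sign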;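 also: integrated kinetic ratio of fluorescence range over baseline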
HEK293 MPD ctr 2-1: nonspecific membrane potential effects, parental HEK293, confirmation, counter-screen for TRPC6 inhibitor project, cell-based, second counter screen | parental HEK293 membrane potential dye fluorescence; maximal acetylcholine challenge after compound addition | shares compounds with TRPC6 inh | signal change vs control, % at 10 µM | actives 31% (n = 920);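 active = membrane potential signal moving either way by over 3 SD of the maximum-effect control, in both duplicate plates, meaning non-specific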
HEK293 MPD ctr-1: membrane potential modulation in parental HEK293, confirmation, counter-screen for TRPC6 inhibitor project, cell-based; membrane potential signal change, % at 10 µM; actives 60% (n = 920); AID 2780, 2010; shares compounds with TRPC6 inh; parental HEK293 membrane potential dye fluorescence;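 active = membrane potential signal shifting up or down by more than 3 SD of buffer-only wells, on both duplicate plates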
HEK293 MPD ctr-2: parental HEK293 membrane potential modulation, confirmation, counter-screen for TRPC6 modulator project, cell-based; shares compounds with TRPC6 inh; actives 51% (n = 2,400); membrane potential dye fluorescence; membrane potential signal change, % at 10 µM;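 active = membrane potential signal moves up or down beyond 5 SD from buffer-only wells, on both duplicate plates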
HEK293 MPD ctr 2-2: second check of TRPC6 modulator effects in parental HEK293 cells; shares compounds with TRPC6 inh; actives 14% (n = 2,400); inhibition, % at 10 µM; membrane potential dye fluorescence; after compound, maximal acetylcholine stimulation;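 active = membrane potential signal drops by more than 5 SD from the mean control signal, in both duplicate plates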;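 also: plate controls were acetylcholine ECmax control wells for no effect and buffer only wells for full effect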
TRPC4/MOR mod: TRPC4 modulation by TRPC6 hit compounds, confirmation, selectivity assay for TRPC6 modulator project, cell-based, HEK293 TRPC4/mu-opioid, membrane potential dye, mouse; actives 69% (n = 2,400); shares compounds with TRPC6 inh; percent change from control (negative = decrease, positive = increase), % at 10 µM; membrane potential fluorescence; AID 488927, 2010;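 active = membrane potential signal moved up or down beyond 5 SD of buffer control wells, in both duplicate plates, actives on both sides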;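 also: plate controls were assay buffer wells for no effect and DAMGO maximal-effect wells for full effect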
TRPC4 ctr inh 2: mouse TRPC4 off-target activity of TRPC6 modulators, second screen; AID 488928; inhibition, % at 10 µM; HEK293 TRPC4/mu-opioid, membrane potential dye fluorescence; stimulated with maximal-effect DAMGO; actives 55% (n = 2,400); shares compounds with TRPC6 inh;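 active = drop in membrane potential signal beyond 5 SD of the control wells in both duplicate plates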;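 also: TRPC4 counter screen for TRPC6 hits run under conditions tuned for TRPC6 not TRPC4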
TRPC6 inh conf: mouse TRPC6 channel inhibitors, confirmation, HEK293 cells, membrane potential dye, duplicate; shares compounds with TRPC6 inh; AID 488960, 2010; actives 43% (n = 3,300); inhibition, % at 10 µM; ACh-evoked depolarization;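 active = fluorescence ratio falls more than 5 SD below the full-stimulation control mean, in both duplicate runs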;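 also: integrated fluorescence ratio of peak minus minimum over baseline after agonist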
TRPC6 act confirm: mouse TRPC6 channel activators, confirmation, HEK293 cells, membrane potential dye, duplicate; shares compounds with TRPC6 inh; HEK293-TRPC6 membrane potential dye fluorescence, FDSS; activation, % at 10 µM; actives 11% (n = 2,800); AID 488961, 2010;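 active = ratio signal rise beyond 5 SD above unstimulated control wells' mean, seen in both duplicate runs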;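 also: plate controls were buffer EC0 wells for no effect and acetylcholine ECmax response for full effect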
* hit, by the source's call; i = inactive; . = no result shown. An excerpt weighted towards active compounds, which were near 2.9% of everything screened.

SMILES	TRPC4 PAM	TRPC4 block	TRPC4 act	TRPC6 activator	TRPC6 inh	Kir21 inh	HEK293 MPD ctr-2	HEK293 MPD ctr 2-2	TRPC4/MOR mod	TRPC4 ctr inh 2	TRPC6 inh conf	TRPC6 act confirm	others
CCN1/C(=C/c2ccc3ccccc3[n+]2CCCS(=O)(=O)[O-])C=Cc2cc(C)ccc21	i	i	i	i	i	-0.06	.	.	.	.	.	.
Nc1ccc(S(=O)(=O)NC(Cc2ccccc2)C(=O)O)cc1 (stereo unspecified)	i	i	i	i	i	-0.24	.	.	.	.	.	.
CCOc1ccccc1CNCc1ccc(C(=O)O)cc1	i	i	i	i	i	-1.5	.	.	.	.	.	.
COc1ccc(-n2c(CN3CCC(C(N)=O)CC3)nc3ccc([N+](=O)[O-])cc3c2=O)c(OC)c1	i	i	i	i	i	-0.55	.	.	.	.	.	.
O=c1c2ccccc2nc(SCc2nc3ccccc3s2)n1CCCO	i	i	i	i	i	0.08	.	.	.	.	.	.
Cc1cccc(NC(=O)CN(C)S(=O)(=O)c2cccc3nsnc23)c1C	i	i	i	i	-5.5*	0.08	i	i	16%*	28%*	i	i
CCCCN(C)CCCNC(=O)c1cn(CC)c2ccc(S(=O)(=O)N3CCc4ccccc4C3)cc2c1=O	i	i	i	i	-6.9*	-2	.	.	.	.	i	i	TRPC4 spec 2=52%*;TRPC4 spec=-18%*;HEK293 MPD ctr 2-1=i;HEK293 MPD ctr-1=-160%*
CCC(C)NC(=S)N(CCc1ccccc1)Cc1cc2cc(OC)c(OC)cc2[nH]c1=O (stereo unspecified)	i	i	i	i	i	-0.12	.	.	.	.	.	.
CCOC(=O)CSc1nc2sc3c(c2c(=O)n1-c1ccccc1)CCN(C(C)C)C3	i	i	i	i	i	0.42	.	.	.	.	.	.
COc1ccccc1C(=O)C1CCCN(C(=O)c2cn3cc(Cl)ccc3n2)C1 (stereo unspecified)	i	i	i	i	-8.2*	-0.2	.	.	.	.	i	i	TRPC4 spec 2=i;TRPC4 spec=0.1%*;HEK293 MPD ctr 2-1=i;HEK293 MPD ctr-1=0.3%*
O=C(O)/C=C/C(=O)c1c(-c2ccccc2)[nH]c2ccccc12	i	i	i	i	i	-0.68	.	.	.	.	.	.
O=C(Nc1ccccc1Cl)N1CCCN(c2nc(-c3ccccc3)ns2)CC1	i	i	i	i	-5.1*	-0.06	i	i	i	i	i	i
COc1ccc(CCNC(=O)Cn2cccc2C(=O)c2ccccc2)cc1OC	i	i	i	i	i	1.1	.	.	.	.	.	.
CCOc1ccc(C(=O)O/N=C(\N)c2ccccn2)cc1OCC	i	i	i	i	-5.9*	0.48	-94%*	i	-22%*	i	i	i
COCc1c(C#N)c(NCCc2ccccc2)nc(C)c1[N+](=O)[O-]	i	i	i	i	i	1.5	.	.	.	.	.	.
COc1ccc(/C=N/Nc2nc3ccccc3[nH]2)cc1OC	i	i	i	i	-5.2*	-2.1	-101%*	i	-18%*	50%*	59%*	i
CN(C)CCN(Cc1ccco1)C(=O)c1cc2c(Cl)nc3ccccc3c2s1	i	i	i	i	-5.2*	-0.05	i	i	i	i	i	i
O=C(CSc1nnnn1C1CCCCC1)Nc1ccc(F)cc1	i	i	i	i	i	-1.1	.	.	.	.	.	.
C=CCn1c(Oc2cc(C)ccc2C)nc2c1c(=O)n(C)c(=O)n2C	i	i	i	i	-6.2*	0.73	140%*	i	30%*	41%*	i	.
Cc1ccccc1OCC(=O)N1N=C(C(F)(F)F)CC1(O)C(C)(C)C (stereo unspecified)	i	i	i	i	i	-0.1	.	.	.	.	.	.
FC(F)(F)c1ccc2c(c1)n(Cc1ccccc1)c1[n+]2CCCCC1	i	i	i	i	-5.1*	1.5	i	i	i	i	i	i
O=C(COc1ccc2ccc(=O)oc2c1)Nc1c(Cl)cccc1C(F)(F)F	i	i	i	i	i	0.12	.	.	.	.	.	.
COc1ccc(N=c2cc(-c3ccc(OC)cc3)oc3ccccc23)cc1	i	i	i	i	-5.5*	-3.8	-109%*	i	-26%*	52%*	38%*	i
